The text below walks through data of ChEMBL document CHEMBL1938365, “Design and synthesis of novel small-molecule inhibitors of the hypoxia inducible factor pathway” (J Med Chem, 2011).

By IC50 is commonly meant the point on the concentration scale where inhibition reaches its midpoint. Read a low IC50 as inhibition by little substance. The pIC50 is −log10 of the IC50, conventionally taken in molar units.

The target of test [1] is T1, Hypoxia inducible factors; HIF-1-alpha, HIF-2-alpha (Homo sapiens, UniProt Q16665+Q99814). The test can be described thus: Inhibition of HIF1 in human LN229 cells after 1 hr preincubation under hypoxic condition measured after 24 hrs by luciferase reporter gene assay. Type of test: cell-based. In outline:
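LN229-HRELux human glioma cells stably carry a luciferase reporter driven by six VEGF-derived HIF response elements. Cells were seeded at 3 × 10^4 per well and held 24 h in normoxia, then pretreated 1 h with compound at 0, 1, 5, 10 or 25 μM (vehicle 1% DMSO). They were then moved to hypoxia (1% O2) for 24 h, lysed and read for luciferase. Reference inhibitor ran alongside; quadruplicate wells; IC50 from concentration curve.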
In general terms: Reporter assays use an easily measured gene product as a stand-in for the process of interest.

Test [2] addresses T1, Hypoxia inducible factors; HIF-1-alpha, HIF-2-alpha. The test can be described thus: Inhibition of HIF1 in human LN229 cells at 10 uM after 1 hr preincubation under hypoxic condition measured after 24 hrs by luciferase reporter gene assay. The format is cell-based. In outline: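 LN229 glioma cells stably transfected with VEGF promoter-luciferase (LN229-VEGF-Luc) were pretreated 1 h in normoxia with 10 μM (final) compound, then kept 24 h in normoxia or hypoxia. Luciferase was read as relative light units against vehicle control; triplicates, mean ± standard deviation.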

The target of test [3] is Hypoxia-inducible factor 1-alpha (Homo sapiens) (UniProt Q16665). Briefly: Inhibition of hypoxia-induced HIF1alpha accumulation in human LN229 cells at 20 uM after 1 hr preincubation measured after 24 hrs by Western blot analysis. The format is functional, cell-based. The conditions noted are these: LN-229. In outline:
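Western blot for HIF-1α in LN229 cells after 1 h pretreatment with inhibitor at 20 μM final (bortezomib control 100 nM), followed by 24 h in normoxia or hypoxia.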
In general terms: In western blotting, separated proteins are transferred to a membrane and probed.

The next test has as its system LN229. The test can be described thus: Ratio of KCN-1 IC50 to compound IC50 for HIF1 in human LN229 cells under hypoxic condition. Type of test: cell-based.

Structures are written as SMILES. pIC50: −log10 of the molar value. Activity calls are given as the source filed them. The calls are words filed in the database; no cut-off is given here.

Sequence of Hypoxia-inducible factor 1-alpha (Homo sapiens) (Q16665 whole entry, looked up): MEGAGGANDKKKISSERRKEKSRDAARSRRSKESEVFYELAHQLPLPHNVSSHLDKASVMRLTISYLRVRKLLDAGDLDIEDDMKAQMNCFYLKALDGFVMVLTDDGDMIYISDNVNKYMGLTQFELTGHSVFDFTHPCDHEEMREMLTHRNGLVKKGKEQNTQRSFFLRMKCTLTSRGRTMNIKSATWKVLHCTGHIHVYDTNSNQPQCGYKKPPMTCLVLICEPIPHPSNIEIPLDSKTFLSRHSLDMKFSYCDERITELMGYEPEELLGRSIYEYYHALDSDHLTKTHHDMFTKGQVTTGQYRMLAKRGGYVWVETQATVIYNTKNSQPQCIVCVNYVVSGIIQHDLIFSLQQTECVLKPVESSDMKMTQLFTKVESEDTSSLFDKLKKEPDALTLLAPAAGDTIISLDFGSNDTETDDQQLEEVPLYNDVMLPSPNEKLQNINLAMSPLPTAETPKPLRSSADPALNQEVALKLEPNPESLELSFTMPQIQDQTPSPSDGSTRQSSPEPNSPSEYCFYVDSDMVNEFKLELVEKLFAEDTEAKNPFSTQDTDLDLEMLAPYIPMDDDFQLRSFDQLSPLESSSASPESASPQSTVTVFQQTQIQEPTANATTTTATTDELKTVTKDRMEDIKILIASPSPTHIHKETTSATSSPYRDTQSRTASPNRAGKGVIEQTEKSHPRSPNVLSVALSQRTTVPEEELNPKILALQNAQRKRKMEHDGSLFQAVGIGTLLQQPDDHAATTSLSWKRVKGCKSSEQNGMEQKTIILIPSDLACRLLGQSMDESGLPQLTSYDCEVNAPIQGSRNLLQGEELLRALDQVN

On to `CC1(C)C=Cc2nc(CN(c3ccccc3)S(=O)(=O)c3ccc4c(c3)OCCO4)ccc2O1`, for which the IC50 in test [1] worked out at 0.9 µM.
Same read-out and setting: as for `COc1ccc(S(=O)(=O)N(Cc2cnc3c(c2)C=CC(C)(C)O3)C2CCCCC2)cc1OC`, the figure is above 25 µM; as for `COc1ccc(S(=O)(=O)N(Cc2ccc3c(c2)C=CC(C)(C)O3)C2CCCCC2)cc1OC`, 4 µM.
Compound `COc1ccc(S(=O)(=O)N(Cc2cnc3c(c2)C=CC(C)(C)O3)c2ccccc2)cc1OC` had an IC50 in test [1] of 2.5 µM.
The same measure, in the same setting: next, `CC1(C)C=Cc2cc(CNc3ccccc3F)ccc2O1`: above 25 µM; `CCC1(C)C=Cc2cc(CN(c3ccccc3)S(=O)(=O)c3ccc(OC)c(OC)c3)ccc2O1` (stereo not drawn): 2.2 µM; `COc1ccc(S(=O)(=O)N(Cc2ccc3c(n2)C=CC(C)(C)O3)c2ccc(F)cc2)cc1OC`: 5.7 µM.
The same measure, in the same setting: as for `COc1ccc(S(=O)(=O)N(Cc2ccc3c(n2)C=CC(C)(C)O3)C2CCCCCC2)cc1OC`, the figure is 6.6 µM.
For `COc1ccc(S(=O)(=O)N(Cc2ccc3c(c2)C=CC(C)(C)O3)C2CCCC2)cc1OC`, the IC50 in test [1] is 0.5 µM. The “HIF1 inhibition activity call (active/inactive)” value in test [2] was “Active”. In addition, the inhibition entry in test [3] is “Active”.
For `COc1ccc(S(=O)(=O)N(Cc2ccc3c(n2)C=CC(C)(C)O3)C2CCCCCCC2)cc1OC`, the IC50 in test [1] worked out at 0.7 µM.
`COc1ccc(S(=O)(=O)N(Cc2cnc3ccccc3c2)c2ccccc2)cc1OC`: the pIC50 in test [1] is 5.46.
On to `CC1(C)C=Cc2cc(CNc3ccccc3Br)ccc2O1`, for which the IC50 in test [1] was above 25 µM.
`COc1ccc(S(=O)(=O)N(Cc2ccc3c(c2)C=CC(C)(C)O3)c2ccccc2)cc1OC`: the “HIF1 inhibition activity call (active/inactive)” value in test [2] is “Active”. Also, the inhibition result in test [3] was “inactive”.
In test [1], `COc1ccc(S(=O)(=O)N(Cc2ccc3c(c2)CC(C)(C)O3)C2CCCCCC2)cc1OC` yielded an IC50 of 9.1 µM.
The same measure, in the same setting: next, `CC1(C)C=Cc2cc(CN(c3ccccc3)S(=O)(=O)c3ccc([N+](=O)[O-])cc3)ncc2O1`: 1.8 µM.
Still for that read-out and setting: next, `COc1ccc(S(=O)(=O)N(Cc2ccc3c(n2)C=CC(C)(C)O3)C2CCCCC2)cc1OC`: 0.8 µM.
Still for that read-out and setting: next, `CC(C)c1ccc(S(=O)(=O)N(Cc2cc3c(cn2)OC(C)(C)C=C3)C2CCCCC2)cc1`: 5.8 µM.
As to `COc1ccc(N(Cc2ccc3c(n2)C=CC(C)(C)O3)S(=O)(=O)c2ccc(OC)c(OC)c2)cc1OC`, the IC50 in test [1] is above 25 µM.
Still for that read-out and setting: as for `CC(C)S(=O)(=O)N(Cc1ccc2c(n1)C=CC(C)(C)O2)c1ccccc1`, the figure is 13.4 µM.
In test [1], `CCCCN(Cc1ccc2c(c1)CC(C)(C)O2)S(=O)(=O)c1ccc(OC)c(OC)c1` showed an IC50 of 0.478 µM. Also, the “HIF1 inhibition activity call (active/inactive)” value in test [2] is “Active”. For the same compound, the inhibition result in test [3] is “inactive”.
In the case of `CC1(C)C=Cc2nc(CN(c3ccccc3)S(=O)(=O)c3cccc4cccnc34)ccc2O1`, the IC50 in test [1] amounted to 0.9 µM.
Same read-out and setting: next, `CC1(C)C=Cc2nc(CN(c3ccccc3)S(=O)(=O)C3CC3)ccc2O1`: above 25 µM; `COc1ccc(S(=O)(=O)N(Cc2ccc3c(n2)C=CC(C)(C)O3)c2ccccc2)cc1OC`: 1.3 µM; `Cc1cc(C)cc(S(=O)(=O)N(Cc2ccc3c(c2)C=CC(C)(C)O3)c2ccccc2)c1`: 0.5 µM.
In test [1], `COc1ccc(S(=O)(=O)N(Cc2ccc3c(n2)C=CC(C)(C)O3)C2CCC2)cc1OC` had an IC50 of 0.28 µM. The Ratio IC50 in the test with LN229 is above 2. In addition, the “HIF1 inhibition activity call (active/inactive)” value in test [2] was “Active”. Moreover, the inhibition entry in test [3] is “inactive”.
With `COc1ccc(S(=O)(=O)N(Cc2cc3c(cn2)OC(C)(C)C=C3)c2ccccc2)cc1`, the IC50 in test [1] is 1.4 µM.
On to `COc1c(C(C)n2cnc3ncccc32)ccc2c1C=CC(C)(C)O2` (stereo not drawn), for which the “HIF1 inhibition activity call (active/inactive)” value in test [2] was “Active”. Also, the inhibition result in test [3] is “inactive”.
Take `COc1ccc(S(=O)(=O)N(Cc2ccc3c(c2)C=CC(C)(C)O3)C2CC2)cc1OC`: the IC50 in test [1] amounted to 1.5 µM.
In test [1], `CC1(C)C=Cc2nc(CN(c3ccccc3)S(=O)(=O)C3CCCCC3)ccc2O1` yielded an IC50 of 0.4 µM.
`CN(Cc1ccc2c(c1)C=CC(C)(C)O2)c1ccccn1` displayed an IC50 in test [1] of 8.4 µM.
On the same count and under the same terms, as for `COc1ccc(S(=O)(=O)N(Cc2ccc3c(c2)CC(C)(C)O3)C(C)C)cc1OC`, the figure is 1.5 µM.
On to `COc1ccc(S(=O)(=O)N(Cc2ccc3c(c2)C=CC(C)(C)O3)c2ccccc2)cc1`, for which, in test [1], the IC50 worked out at 0.6 µM.
Still for that read-out and setting: next, `Cc1ccc(N(C)Cc2ccc3c(c2)C=CC(C)(C)O3)c(C)c1`: 2.6 µM; `CCCS(=O)(=O)N(Cc1ccc2c(n1)C=CC(C)(C)O2)c1ccccc1`: 6.4 µM.
Consider `CC1(C)C=Cc2nc(CN(c3ccccc3)S(=O)(=O)c3ccc4c(c3)OCO4)ccc2O1`, for which the IC50 in test [1] turned out to be 6.5 µM.
Compound `COc1ccc(NCc2ccc3c(c2)C=CC(C)(C)O3)cc1OC` yielded an IC50 in test [1] of 3 µM.
The compound `C#CCN(Cc1ccc2c(c1)C=CC(C)(C)O2)S(=O)(=O)c1ccc(OC)c(OC)c1` gave an IC50 in test [1] of 1.3 µM.
`COc1ccc(S(=O)(=O)N(Cc2ccc3c(c2)CC(C)(C)O3)C2CCCCC2)cc1OC` displayed an IC50 in test [1] of 8.2 µM.
Still for that read-out and setting: next, `COc1ccc(S(=O)(=O)N(Cc2ccc3c(n2)C=CC(C)(C)O3)C2CCCC2)cc1OC`: 0.6 µM; `COc1ccc(N(C)Cc2ccc3c(c2)C=CC(C)(C)O3)cc1OC`: 5 µM.
Same read-out and setting: next, `CCCCS(=O)(=O)N(Cc1ccc2c(n1)C=CC(C)(C)O2)c1ccccc1`: 5 µM; `Cc1ccc(NCc2ccc3c(c2)C=CC(C)(C)O3)c(C)c1`: above 25 µM.
In test [1], `CC1(C)C=Cc2cc(CN(c3ccccc3)S(=O)(=O)c3cc(Cl)ccc3Cl)ccc2O1` had an IC50 of 2.1 µM.
Regarding `COc1ccc(S(=O)(=O)N(Cc2cc3c(cn2)OC(C)(C)C=C3)C2CCCCC2)cc1OC`, the IC50 in test [1] stood at 1.1 µM.
Still for that read-out and setting: as for `CCCCN(Cc1ccc2c(n1)C=CC(C)(C)O2)S(=O)(=O)c1ccc(OC)c(OC)c1`, the figure is 0.9 µM.
Compound `COc1ccc(S(=O)(=O)N(Cc2ccc3c(c2)CC(C)(C)O3)c2ccccc2)cc1OC` returned an IC50 in test [1] of 0.306 µM. For the same compound, the Ratio IC50 in the test with LN229 was above 2. Further, the “HIF1 inhibition activity call (active/inactive)” value in test [2] is “Active”. The inhibition entry in test [3] is “Active”.
`CC1(C)C=Cc2cc(CNc3ccc(C(=O)O)cc3)ccc2O1`: the IC50 in test [1] is above 25 µM.
On to `COc1ccc(S(=O)(=O)N(CCC(C)C)Cc2ccc3c(c2)C=CC(C)(C)O3)cc1OC`, for which, in test [1], the IC50 stood at 1.6 µM.
Same read-out and setting: as for `CCCCN(Cc1ccc2c(c1)C=CC(C)(C)O2)S(=O)(=O)c1ccc(OC)c(OC)c1`, the figure is 3.3 µM.
For `CC(C)C[C@H](NC(=O)[C@H](Cc1ccccc1)NC(=O)c1cnccn1)B(O)O`, in test [3], the inhibition entry was “Active”.
In the case of `COc1ccc(S(=O)(=O)N(Cc2ccc3c(n2)C=CC(C)(C)O3)c2ccc3c(c2)CCCC3)cc1OC`, the IC50 in test [1] stood at 6.2 µM.
Still for that read-out and setting: next, `COc1ccc(S(=O)(=O)N(Cc2ccc3c(c2)C=CC(C)(C)O3)C(C)(C)C)cc1OC`: 3.5 µM; `C=CCN(Cc1ccc2c(c1)C=CC(C)(C)O2)S(=O)(=O)c1ccc(OC)c(OC)c1`: 3.4 µM; `COc1ccc(S(=O)(=O)N(Cc2ccc3c(c2)C=CC(C)(C)O3)C(C)C)cc1OC`: 3.1 µM.
For `CC(C)CS(=O)(=O)N(Cc1ccc2c(n1)C=CC(C)(C)O2)c1ccccc1`, the IC50 in test [1] is 0.9 µM.
The same measure, in the same setting: as for `CC1(C)C=Cc2cc(CN(c3ccccc3)S(=O)(=O)c3ccc(Br)cc3OC(F)(F)F)ccc2O1`, the figure is above 25 µM.
In turn, `COc1ccc(S(=O)(=O)N(Cc2ccc3c(c2)CC(C)(C)O3)C2CCCC2)cc1OC` registered an IC50 in test [1] of 0.378 µM. The “HIF1 inhibition activity call (active/inactive)” value in test [2] was “Active”. For the same compound, the inhibition result in test [3] was “inactive”.
Take `CC1(C)C=Cc2nc(CN(c3ccccc3)S(=O)(=O)c3ccc(-c4ccccc4)cc3)ccc2O1`: the IC50 in test [1] worked out at 3.4 µM.
Take `CC1(C)C=Cc2cc(CNc3ccccn3)ccc2O1`: the IC50 in test [1] is 8.5 µM.
